Compound activity: PubChem BioAssay, several laboratories
An excerpt weighted towards active compounds, which were near 3.8% of everything screened.
OX1R antag-1: antagonists of human orexin 1 receptor; CHO/OX1R cells, Fluo-8 calcium fluorescence, orexin A; inhibition, % at 5 µM; hit rate 0.43% among 330,000; AID 434989;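 active = inhibition above its plate's threshold, mean inhibition of all tested compounds on the plate plus 3 SD, cut at about 37% in these data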;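 note: 0% = orexin A challenge wells and 100% = SB-334867-A antagonist wells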
MPTP inh: permeability transition pore inhibition; isolated mouse mitochondria, Ca2+ swelling absorbance, 30 min; inhibition, % at 10 µM; hit rate 1.4% among 360,000; AID 602449;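 active = inhibition of 50% or more, scaled per plate between neutral and stimulator controls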;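 note: 0% = DMSO wells given calcium and 100% = 1 mM EGTA wells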
GPR7 antagonist: antagonists of human GPR7 (neuropeptides B/W receptor 1); inhibition, % at 4.4 µM; GPR7-expressing cells, fluorescence antagonist assay; AID 1861; hit rate 1.1% among 290,000; in the data active = inhibition above about 16%, passing the limit was not always enough;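 note: cells stimulated with the agonist NPW; 0% = agonist with vehicle and 100% = vehicle without agonist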
Target sequence (P48145 whole entry, looked up): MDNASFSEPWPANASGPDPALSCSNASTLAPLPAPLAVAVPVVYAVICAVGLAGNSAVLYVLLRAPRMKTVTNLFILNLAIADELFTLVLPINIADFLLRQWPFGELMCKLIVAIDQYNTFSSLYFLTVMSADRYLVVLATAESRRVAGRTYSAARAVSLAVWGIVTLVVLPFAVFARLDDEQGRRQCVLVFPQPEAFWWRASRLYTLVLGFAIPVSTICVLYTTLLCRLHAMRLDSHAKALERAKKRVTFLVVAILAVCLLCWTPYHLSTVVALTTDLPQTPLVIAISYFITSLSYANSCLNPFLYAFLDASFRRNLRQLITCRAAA
OX1R antag-2: blocks the human orexin 1 receptor; OX1R-expressing cells, FRET antagonist read-out; inhibition, % at 6.6 µM; hit rate 1.8% among 330,000; in the data active = inhibition mostly above about 38%, no sharp cut-off; inactive = mostly below about 40%;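 note: 0% = agonist challenge alone and 100% = reference antagonist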
CHO parental Ca: counter-screen for OX1R antagonists: effect in parental CHO cells; inhibition, % at 5.6 µM; parental CHO-K1, ATP-induced calcium, Fluo-8 fluorescence; hit rate 0.63% among 330,000;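 active = inhibition above that plate's mean sample inhibition plus 3 SD, cut at about 26% in these data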;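 note: 0% = ATP-challenged DMSO wells and 100% = DMSO wells without ATP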
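Assay system: untransfected parental CHO cell line. Also added: ATP agonist challenge. Dosing: one dose, 5.6 µM nominal. Measured by: Fluo-8 fluorescence. Read-out: % inhibition. Benchmarks: ATP wells versus no-ATP DMSO wells. Repeats: no replicates.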
An asterisk follows results filed as active; x = not tested or not shown.

SMILES | OX1R antag-1 | MPTP inh | GPR7 antagonist | OX1R antag-2 | CHO parental Ca
O=[N+]([O-])c1cc(/C=N\O)ccc1Oc1ccc(F)cc1 | -1.7 | -0.5 | 16.1* | 13.7 | -2.4
CCOc1cccc(C(=O)Nc2cccc(-c3nnc(-c4ccccc4)o3)c2)c1 | -21.1 | 14.5 | -5.0 | 6.6 | -0.3
CCC(C)NC(=O)COC(=O)c1cc([N+](=O)[O-])ccc1Sc1nc(C)cs1 (stereo not given) | -19.1 | -2.6 | -2.0 | 54.4* | -15.0
CCC(C)NC(=O)C1CCC(CNS(=O)(=O)c2cccc3nsnc23)CC1 (stereo not given) | -8.2 | 0.7 | -6.7 | 49.7* | -9.7
O=C1C(=O)c2ccccc2C(O)=C1c1cccc([N+](=O)[O-])c1 | 0.7 | 11.1 | -4.1 | 51.8* | -15.7
O=C1c2ccccc2C(=O)N1CCCCCc1nc(-c2ccccc2)no1 | 26.6 | 9.8 | -20.0 | 74.4* | -11.7
CC(C)c1ccc(NC(=O)C2CCCN2S(=O)(=O)c2ccccc2F)cc1 (stereo not given) | 20.6 | 0.3 | x | 37.2* | -14.1
CCOc1cccc2c1OC1(C)CC2NC(=O)N1c1cccc(Cl)c1 (stereo not given) | -8.3 | 0.2 | -9.3 | 43.7* | -3.5
CCN(CC)C(=O)CN(c1cc(Cl)ccc1OC)S(=O)(=O)c1ccc(C)c([N+](=O)[O-])c1 | 39.4 | 1.3 | 11.7 | 74.3* | 2.8
C=CCn1c(SCC(=O)NC2CC2)nc2sc(CC)cc2c1=O | -16.1 | 0.0 | -7.0 | 12.5 | -16.7
CN(C)c1cccc(C(=O)NNC(=O)/C=C/c2cccs2)c1 | -11.4 | -2.5 | x | 0.6 | -10.9
Cc1c(Cl)cccc1NC(=S)C(=C([O-])c1ccc(Cl)s1)[n+]1ccccc1 | x | 2.4 | x | x | x
Nc1nnc(-c2cccnc2)s1 | -9.6 | 0.3 | -1.4 | 16.0 | -0.1
Cc1c(C(=O)OCC(=O)N2CC(C)CC(C)C2)oc2ccccc12 (stereo not given) | -23.7 | -1.1 | x | 69.9* | -16.9
CCN(CC)c1cc(NCCO)c([N+](=O)[O-])c2nonc12 | -24.6 | -2.1 | 3.8 | 53.2* | -13.3
O=C(CNc1cccc(F)c1)Nc1cccc(S(=O)(=O)N2CCCCC2)c1 | x | -2.8 | x | x | x
NC(=O)c1ccsc1NC(=O)COC(=O)/C=C/c1ccccc1 | 5.1 | -1.0 | x | 39.7 | -8.6
COc1cc(/C=C2\NC(=O)NC2=O)cc(Br)c1OC | -0.1 | -0.1 | 3.1 | -4.4 | -7.8
CC(Oc1ccccc1)C(=O)OCC(=O)Nc1sccc1C(N)=O (stereo not given) | 13.5 | -0.3 | x | 12.3 | 3.6
O=C(N=Nc1c(O)[nH]c2ccccc12)c1ccc(CN2CCOCC2)cc1 | 3.0 | -0.8 | -11.4 | 63.4* | -2.7
Fc1ccc(NC(=S)Nc2ccc(Cl)cc2Cl)cc1 | -14.7 | x | 7.4 | 9.9 | -7.5
Cc1nn(-c2ccccc2)nc1C(=O)NN | -16.2 | 0.4 | -17.5 | 12.0 | -7.5
Cc1c(Cl)cccc1NC(=S)N1CCCN(Cc2ccc(F)cc2)C1 | 1.9 | 48.2 | -3.9 | 16.9 | 32.8*
O=C(N/N=C/c1cc(Cl)cc([N+](=O)[O-])c1O)c1ccc2c(c1)OCO2 | -4.7 | 9.3 | -6.6 | 56.4* | -9.7
CN(C)c1c([N+](=O)[O-])cc2[nH]c(=O)[nH]c2c1[N+](=O)[O-] | 8.8 | 2.9 | -8.1 | 41.7* | 1.1
SMILES | OX1R antag-1 | MPTP inh | GPR7 antagonist | OX1R antag-2 | CHO parental Ca
CC(=O)n1c2ccccc2c2c1c1ccccc1n2C | -0.5 | -1.3 | -9.4 | 60.9* | -20.1
O=C(N/N=C/c1ccccn1)c1sc2ccccc2c1Cl | 30.2 | 1.3 | 19.2* | 64.0* | 31.1
CC(CCN1CCN=C1Nc1ccccc1)c1ccccc1 (stereo not given) | -3.5 | 0.8 | -1.5 | 10.5 | -1.0
Cc1noc(NS(=O)(=O)c2ccc(NC(=O)c3nn(-c4ccccc4)ccc3=O)cc2)c1C | -5.7 | -1.0 | -9.5 | 12.4 | -7.7
Cc1ccc(Cn2c(=N)c(C(=O)NCCN3CCOCC3)cc3c(=O)n4ccccc4nc32)cc1 | -4.0 | -1.9 | -3.5 | 53.6* | -16.4
CSCCC(NC(=O)c1ccc([N+](=O)[O-])cc1Cl)C(=O)OCC(=O)NC(=O)CN1CCCC1=O (stereo not given) | -0.9 | -1.9 | x | 55.9* | -8.5
COc1ccc(C(=O)NNC(=O)c2cc3cccc(OC)c3oc2=O)cc1 | -16.3 | -1.0 | 2.9 | 49.7* | -5.3
Cc1cccc(NS(=O)(=O)c2nnc(NC(=O)c3ccc(Cl)cc3)s2)c1 | 10.9 | 0.7 | -8.4 | 59.1* | -8.0
Cc1cccc(NS(=O)(=O)c2nnc(NC(=O)c3cccc(C)c3)s2)c1 | 17.2 | 1.9 | 3.6 | 63.3* | 0.6
